Laboratory results taken from ChEMBL document CHEMBL1275445, “Low beta-lactamase-negative ampicillin-resistant Haemophilus influenzae strains are best detected by testing amoxicillin susceptibility by the broth microdilution method” (2008).
In brackets after ≈: the same amount, converted by molar mass.

How the values were obtained:
Format in all cases: functional
Haemophilus influenzae [1] = test: Antibacterial activity against Beta-lactamase negative Haemophilus influenzae assessed as susceptible isolates after 20 to 24 hrs by broth microdilution method
Method in brief: (§1)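 CLSI broth microdilution in Mueller-Hinton broth with HTM supplement and yeast extract (5%), inoculum about 5 x 10^5 CFU/ml (checked by colony counts on chocolate agar); 35°C, 20–24 h in 5% CO2. MIC = lowest concentration inhibiting growth; amoxicillin-clavulanic acid at 2:1. β-lactamase status by nitrocephin test.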

Haemophilus influenzae [2] = test: Antibacterial activity against Beta-lactamase positive Haemophilus influenzae isolate harboring fst1 mutant gene after 20 to 24 hrs by broth microdilution method in presence of clavulanic acid
Method in brief: (§2)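 Broth microdilution per CLSI, with plates incubated in 5% CO2. Mueller-Hinton broth with HTM supplement and yeast extract (5%). Inoculum about 5 x 10^5 CFU/ml, checked by colony counts on chocolate agar. Amoxicillin-clavulanic acid at 2:1 ratio. 35°C, 20 to 24 h. MIC is the lowest concentration inhibiting growth. Isolates genotyped for ftsI/blaTEM by sequencing; β-lactamase by nitrocefin test.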

Haemophilus influenzae [3] = test: Antibacterial activity against Beta-lactamase positive Haemophilus influenzae isolate after 20 to 24 hrs by broth microdilution method; method in brief: as §1
Haemophilus influenzae [4] = test: Antibacterial activity against Beta-lactamase negative Haemophilus influenzae harboring fst1 mutant gene assessed as resistant isolates after 20 to 24 hrs by broth microdilution method
Method in brief: (§3)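 Broth microdilution per CLSI on clinical H. influenzae isolates genotyped by ftsI/blaTEM PCR and sequencing. Medium: Mueller-Hinton broth with HTM supplement and yeast extract (5%). Inoculum about 5 x 10^5 CFU/ml, confirmed by colony counts on chocolate agar. Incubation 35°C, 20 to 24 h, 5% CO2. MIC was the lowest concentration inhibiting growth. Amoxicillin-clavulanic acid tested at 2:1. β-lactamase status determined by nitrocefin test.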

Haemophilus influenzae [5] = test: Antibacterial activity against Beta-lactamase positive Haemophilus influenzae isolate harboring fst1 mutant gene after 20 to 24 hrs by broth microdilution method; method in brief: as §3
Haemophilus influenzae [6] = test: Antibacterial activity against Beta-lactamase negative Haemophilus influenzae isolate after 20 to 24 hrs by Etest method in presence of clavulanic acid
Method in brief: (§4)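 Etest on clinical H. influenzae isolates genotyped for ftsI and blaTEM by PCR and sequencing; β-lactamase status by nitrocefin chromogenic test. Colonies from overnight chocolate agar suspended in saline to McFarland 0.5, swabbed confluently onto 150-mm agar plates, strips placed radially; 35°C, 5% CO2, 20 to 24 h. MIC read where inhibition ellipse meets strip, rounded up to next log2 concentration.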

Haemophilus influenzae [7] = test: Antibacterial activity against Beta-lactamase negative Haemophilus influenzae isolate harboring fst1 mutant gene after 20 to 24 hrs by Etest method in presence of clavulanic acid; method in brief: as §4
Haemophilus influenzae [8] = test: Antibacterial activity against Beta-lactamase positive Haemophilus influenzae assessed as susceptible isolates after 20 to 24 hrs by Etest method
Method in brief: (§5)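 Confluent swab of agar plates with saline suspension of overnight chocolate-agar colonies at McFarland 0.5; Etest strips placed radially; 35°C, 5% CO2, 20–24 h. MIC read where the inhibition ellipse meets the strip, rounded up to next log2 concentration. β-lactamase status by nitrocephin chromogenic cephalosporin test; genotype by ftsI/blaTEM sequencing.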

Haemophilus influenzae [9] = test: Antibacterial activity against Beta-lactamase negative Haemophilus influenzae harboring fst1 mutant gene assessed as susceptible isolates after 20 to 24 hrs by Etest method
Method in brief: (§6)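 Etest on clinical H. influenzae isolates genotyped by ftsI/blaTEM sequencing. Overnight chocolate-agar colonies were suspended in saline to McFarland 0.5 and swabbed confluently onto 150-mm agar plates. Strips were placed radially, then plates incubated at 35°C in 5% CO2 for 20 to 24 h. MIC read where the inhibition ellipse meets the strip. Values rounded up to the next log2 step.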

Haemophilus influenzae [10] = test: Antibacterial activity against Beta-lactamase negative Haemophilus influenzae harboring fst1 mutant gene assessed as susceptible isolates after 20 to 24 hrs by broth microdilution method; method in brief: as §3
Haemophilus influenzae [11] = test: Antibacterial activity against Beta-lactamase negative Haemophilus influenzae isolate harboring fst1 mutant gene after 20 to 24 hrs by Etest method; method in brief: as §6
Haemophilus influenzae [12] = test: Antibacterial activity against Beta-lactamase positive Haemophilus influenzae isolate after 20 to 24 hrs by Etest method; method in brief: as §6
Haemophilus influenzae [13] = test: Antibacterial activity against Beta-lactamase positive Haemophilus influenzae assessed as resistant isolates after 20 to 24 hrs by Etest method; method in brief: as §6
Haemophilus influenzae [14] = test: Antibacterial activity against Beta-lactamase negative Haemophilus influenzae isolate after 20 to 24 hrs by Etest method; method in brief: as §6
Haemophilus influenzae [15] = test: Antibacterial activity against Beta-lactamase negative Haemophilus influenzae isolate after 20 to 24 hrs by broth microdilution method; method in brief: as §3
Haemophilus influenzae [16] = test: Antibacterial activity against Beta-lactamase negative Haemophilus influenzae isolate harboring fst1 mutant gene after 20 to 24 hrs by broth microdilution method; method in brief: as §3
Haemophilus influenzae [17] = test: Antibacterial activity against Beta-lactamase negative Haemophilus influenzae isolate after 20 to 24 hrs by broth microdilution method in presence of clavulanic acid; method in brief: as §2
Haemophilus influenzae [18] = test: Antibacterial activity against Beta-lactamase negative Haemophilus influenzae isolate harboring fst1 mutant gene after 20 to 24 hrs by broth microdilution method in presence of clavulanic acid; method in brief: as §2
Haemophilus influenzae [19] = test: Antibacterial activity against Beta-lactamase negative Haemophilus influenzae assessed as susceptible isolates after 20 to 24 hrs by Etest method; method in brief: as §5
Haemophilus influenzae [20] = test: Antibacterial activity against Beta-lactamase positive Haemophilus influenzae isolate harboring fst1 mutant gene after 20 to 24 hrs by Etest method; method in brief: as §6
Haemophilus influenzae [21] = test: Antibacterial activity against Beta-lactamase positive Haemophilus influenzae isolate after 20 to 24 hrs by Etest method in presence of clavulanic acid; method in brief: as §4
Haemophilus influenzae [22] = test: Antibacterial activity against Beta-lactamase positive Haemophilus influenzae isolate after 20 to 24 hrs by broth microdilution method in presence of clavulanic acid; method in brief: as §2
Haemophilus influenzae [23] = test: Antibacterial activity against Beta-lactamase positive Haemophilus influenzae isolate harboring fst1 mutant gene after 20 to 24 hrs by Etest method in presence of clavulanic acid; method in brief: as §4
Haemophilus influenzae [24] = test: Antibacterial activity against Beta-lactamase positive Haemophilus influenzae assessed as susceptible isolates after 20 to 24 hrs by broth microdilution method; method in brief: as §3
Haemophilus influenzae [25] = test: Antibacterial activity against Beta-lactamase negative Haemophilus influenzae with PBP3 mutation
Haemophilus influenzae [26] = test: Antibacterial activity against Beta-lactamase negative Haemophilus influenzae harboring fst1 mutant gene assessed as resistant isolates after 20 to 24 hrs by Etest method; method in brief: as §6
Haemophilus influenzae [27] = test: Antibacterial activity against Beta-lactamase positive Haemophilus influenzae assessed as resistant isolates after 20 to 24 hrs by broth microdilution method; method in brief: as §3
Haemophilus influenzae [28] = test: Antibacterial activity against Beta-lactamase negative Haemophilus influenzae assessed as resistant isolates after 20 to 24 hrs by broth microdilution method; method in brief: as §3
Haemophilus influenzae [29] = test: Antibacterial activity against Beta-lactamase negative Haemophilus influenzae assessed as resistant isolates after 20 to 24 hrs by Etest method
Haemophilus influenzae [30] = test: Antibacterial activity against Beta-lactamase positive Haemophilus influenzae harboring fst1 mutant gene assessed as susceptible isolates after 20 to 24 hrs by broth microdilution method; method in brief: as §3
Haemophilus influenzae [31] = test: Antibacterial activity against Beta-lactamase positive Haemophilus influenzae harboring fst1 mutant gene assessed as resistant isolates after 20 to 24 hrs by broth microdilution method; method in brief: as §3
Haemophilus influenzae [32] = test: Antibacterial activity against Beta-lactamase positive Haemophilus influenzae harboring fst1 mutant gene assessed as resistant isolates after 20 to 24 hrs by Etest method; method in brief: as §6
Haemophilus influenzae [33] = test: Antibacterial activity against Beta-lactamase positive Haemophilus influenzae harboring fst1 mutant gene assessed as susceptible isolates after 20 to 24 hrs by Etest method; method in brief: as §6
Haemophilus influenzae [34] = test: Antibacterial activity against Beta-lactamase negative ampicillin-resistant Haemophilus influenzae isolate with SSN motif mutation after 20 to 24 hrs by disk diffusion method using <=29 mm disk
Method in brief: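 Disk diffusion per CLSI on HTM base with HTM supplement and yeast extract (5%). Inoculum McFarland 0.5. Incubation 20 to 24 h at 35°C in 5% CO2. Cefixime disk 5 µg. Isolates genotyped for ftsI (SSN motif) by PCR and sequencing. Zone diameter measured.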

Haemophilus influenzae [35] = test: Antibacterial activity against Beta-lactamase negative ampicillin-resistant Haemophilus influenzae isolate with SSN motif mutation after 20 to 24 hrs by Etest method; method in brief: as §6
Haemophilus influenzae [36] = test: Antibacterial activity against Beta-lactamase negative ampicillin-resistant Haemophilus influenzae isolate with SSN motif mutation after 20 to 24 hrs by broth microdilution method; method in brief: as §3

| SMILES | Activity (Haemophilus influenzae [1]) | MIC50 (Haemophilus influenzae [3]) | MIC90 (Haemophilus influenzae [3]) | Activity (Haemophilus influenzae [4]) | Activity (Haemophilus influenzae [8]) | Activity (Haemophilus influenzae [9]) | Activity (Haemophilus influenzae [10]) | MIC50 (Haemophilus influenzae [11]) | MIC90 (Haemophilus influenzae [11]) | MIC50 (Haemophilus influenzae [12]) | MIC90 (Haemophilus influenzae [12]) | Activity (Haemophilus influenzae [13]) | MIC50 (Haemophilus influenzae [14]) | MIC90 (Haemophilus influenzae [14]) | MIC50 (Haemophilus influenzae [15]) | MIC90 (Haemophilus influenzae [15]) | MIC50 (Haemophilus influenzae [16]) | MIC90 (Haemophilus influenzae [16]) | Activity (Haemophilus influenzae [19]) | MIC50 (Haemophilus influenzae [20]) | further results |
| --- | --- | --- | --- | --- | --- | --- | --- | --- | --- | --- | --- | --- | --- | --- | --- | --- | --- | --- | --- | --- | --- |
| CC1(C)S[C@@H]2[C@H](NC(=O)[C@H](N)c3ccc(O)cc3)C(=O)N2[C@H]1C(=O)O [AMOXICILLIN] | 100% | ≥ 64 µg/mL | ≥ 64 µg/mL | 35.3% | 5% | 67.6% | 20.6% | 1 µg/mL (≈ 2.74 µM) | 2 µg/mL (≈ 5.47 µM) | 4 µg/mL (≈ 10.9 µM) | 16 µg/mL (≈ 43.8 µM) | 85% | 0.5 µg/mL (≈ 1.37 µM) | 0.5 µg/mL (≈ 1.37 µM) | 0.5 µg/mL (≈ 1.37 µM) | 0.5 µg/mL (≈ 1.37 µM) | 2 µg/mL (≈ 5.47 µM) | 4 µg/mL (≈ 10.9 µM) | 100% | 32 µg/mL (≈ 87.6 µM) | MIC (Haemophilus influenzae [2]): 1 µg/mL; MIC (Haemophilus influenzae [5]): ≥ 32 µg/mL; MIC (Haemophilus influenzae [6]): 0.25 µg/mL; MIC (Haemophilus influenzae [7]): 0.25 µg/mL; MIC (Haemophilus influenzae [15]): 0.5 µg/mL (≈ 1.37 µM); MIC (Haemophilus influenzae [17]): 0.5 µg/mL; MIC (Haemophilus influenzae [18]): 0.5 µg/mL; MIC90 (Haemophilus influenzae [20]): 64 µg/mL (≈ 175 µM); MIC (Haemophilus influenzae [21]): 0.25 µg/mL; MIC (Haemophilus influenzae [22]): 0.25 µg/mL; MIC (Haemophilus influenzae [23]): 0.5 µg/mL; Activity (Haemophilus influenzae [24]): 0% |
| CC1(C)S[C@@H]2[C@H](NC(=O)[C@H](N)c3ccccc3)C(=O)N2[C@H]1C(=O)O [AMPICILLIN] | 100% | ≥ 32 µg/mL | ≥ 32 µg/mL | 2.9% | 5% | 88.2% | 76.5% | 1 µg/mL (≈ 2.86 µM) | 2 µg/mL (≈ 5.72 µM) | 4 µg/mL (≈ 11.4 µM) | 16 µg/mL (≈ 45.8 µM) | 85% | 0.25 µg/mL (≈ 0.715 µM) | 0.5 µg/mL (≈ 1.43 µM) | ≤ 0.25 µg/mL | 0.5 µg/mL (≈ 1.43 µM) | 1 µg/mL (≈ 2.86 µM) | 2 µg/mL (≈ 5.72 µM) | 100% | 32 µg/mL (≈ 91.6 µM) | MIC (Haemophilus influenzae [5]): ≥ 32 µg/mL; MIC (Haemophilus influenzae [15]): ≤ 0.25 µg/mL; MIC90 (Haemophilus influenzae [20]): 64 µg/mL (≈ 183 µM); MIC (Haemophilus influenzae [25]): >=2 ug; Activity (Haemophilus influenzae [24]): 0% |
| N[C@@H](C(=O)N[C@@H]1C(=O)N2C(C(=O)O)=C(Cl)CS[C@H]12)c1ccccc1 [CEFACLOR ANHYDROUS] | 100% | 8 µg/mL (≈ 21.8 µM) | 16 µg/mL (≈ 43.5 µM) | 0% | 100% | 76.5% | 94.1% | 4 µg/mL (≈ 10.9 µM) | 16 µg/mL (≈ 43.5 µM) | 1 µg/mL (≈ 2.72 µM) | 2 µg/mL (≈ 5.44 µM) | 0% | 1 µg/mL (≈ 2.72 µM) | 2 µg/mL (≈ 5.44 µM) | 2 µg/mL (≈ 5.44 µM) | 4 µg/mL (≈ 10.9 µM) | 8 µg/mL (≈ 21.8 µM) | 8 µg/mL (≈ 21.8 µM) | 100% | 4 µg/mL (≈ 10.9 µM) | MIC50 (Haemophilus influenzae [5]): 8 µg/mL (≈ 21.8 µM); MIC90 (Haemophilus influenzae [5]): 16 µg/mL (≈ 43.5 µM); Activity (Haemophilus influenzae [26]): 5.9%; Activity (Haemophilus influenzae [27]): 5%; Activity (Haemophilus influenzae [28]): 0%; MIC (Haemophilus influenzae [12]): 1 µg/mL (≈ 2.72 µM); Activity (Haemophilus influenzae [29]): 0%; Activity (Haemophilus influenzae [30]): 80%; Activity (Haemophilus influenzae [31]): 0%; Activity (Haemophilus influenzae [32]): 20%; Activity (Haemophilus influenzae [33]): 73.3%; MIC90 (Haemophilus influenzae [20]): 32 µg/mL (≈ 87 µM); Activity (Haemophilus influenzae [24]): 0% |
| C=CC1=C(C(=O)O)N2C(=O)[C@@H](NC(=O)/C(=N\OCC(=O)O)c3csc(N)n3)[C@H]2SC1 [CEFIXIME] | – | – | – | – | – | – | – | – | – | – | – | – | – | – | – | – | – | – | – | – | MIC (Haemophilus influenzae [34]): ≥ 0.5 µg/mL; MIC (Haemophilus influenzae [35]): ≥ 0.5 µg/mL; MIC (Haemophilus influenzae [36]): ≥ 0.5 µg/mL |
